Measured values gathered from unrelated publications.
Each line is one published result; the experiments were not run side by side.
Target: Phosphatidylinositol 3-kinase catalytic subunit type 3 (PIK3C3, Homo sapiens, UniProt Q8NEB9)

Structure (SMILES) | read-out | method | tested at | remaining binding
CC1CCCN1c1nccc(-c2cnn3ncccc23)n1 (centres unmarked) | binding | – | 1 µM | 100%
CN(C)CC#Cc1ccc(OCCCc2sc(N3CCc4cccc(C(=O)Nc5nc6ccccc6s5)c4C3)nc2C(=O)O)c(F)c1 | cell-free assay | competition with immobilised ligand | 1 µM | 100%
COc1ccnn2ncc(-c3ccnc(N(C)C)n3)c12 | binding | – | 1 µM | 96%
COc1cnc(Nc2cccc(S(N)(=O)=O)c2)nc1N1CCN(c2ccccc2)CC1 | binding | competition with immobilised ligand | 1 µM | 76%
O=C(NCC1CCOCC1)c1n[nH]cc1NC(=O)c1c(F)cccc1F | binding | competition with immobilised ligand | 1 µM | 97%
FC(F)(F)Oc1cccc(-c2cnc3ccc(-c4ccncc4)nn23)c1 | cell-free assay | competition with immobilised ligand | 5 µM | 34%
O=C(NCCCN1CCOCC1)c1ccc(Nc2nccc(-c3cc4ccccc4s3)n2)cc1 | binding | competition with immobilised ligand | 1 µM | 0.6%
CC1=C(C#N)C(c2ccc3c(c2)c(NC(=O)c2ccccc2C)nn3C)C(C#N)=C(C)N1 | cell-free assay | competition with immobilised ligand | 1 µM | 87%
C[C@H]1CCN(c2nccc(-c3cnn4ncccc34)n2)C1 | binding | – | 1 µM | 86%
Nc1ncc2c(n1)-c1c([nH]c3ccc(C#CC4CC4)cc13)CCCC2 | binding | competition with immobilised ligand | 1 µM | 93%
O=C(O)[C@@H]1[C@@H](Cn2nnc3ccccc3c2=O)CC[C@H]1C(=O)c1ccc(OCCC2CCOCC2)cc1 | cell-free assay | competition with immobilised ligand | 1 µM | 96%
C[C@@H](c1ccc(-n2cnc3c(N)ncnc32)cc1)N1CCc2nn(C)c(Cc3ccccc3)c2C1=O | binding | competition with immobilised ligand | 0.1 µM | 76%
O=C(NC[C@@H]1[C@H]2CN(C(=O)OCc3cc(C(F)(F)F)cc(C(F)(F)F)c3)C[C@@H]12)c1ccc2[nH]nnc2c1 | cell-free assay | competition with immobilised ligand | 1 µM | 72%
O=C(NCCCN1CCOCC1)c1ccc(Nc2ncc(Cl)c(-c3ccc(Cl)s3)n2)cc1 | binding | competition with immobilised ligand | 1 µM | 33%
CN(c1nccc(-c2cnn3ncccc23)n1)C1CC1 | binding | – | 1 µM | 100%
CO[C@@H](C)c1c(Nc2ccc([C@H](N(C)C(=O)C3CCS(=O)(=O)CC3)C(F)(F)F)cc2)cnc2cc(Cl)nn12 | cell-free assay | competition with immobilised ligand | 1 µM | 100%
CN(C)c1nccc(-c2cnn3ncccc23)n1 | binding | – | 1 µM | 100%
O=S(=O)(NC1CCC(c2cc(F)ccc2F)(S(=O)(=O)c2ccc(Cl)cc2)CC1)C(F)(F)F (centres unmarked) | cell-free assay | competition with immobilised ligand | 1 µM | 100%
O=C(c1ccc(Nc2ncc(Cl)c(-c3ccc(Cl)s3)n2)cc1)N1CCC(N2CCCC2)CC1 | binding | competition with immobilised ligand | 1 µM | 54%
N[C@H]1CCN(c2nccc(-c3cnn4ncccc34)n2)C1 | binding | – | 1 µM | 77%
